Key:
[1] = biological target: Human immunodeficiency virus type 1 protease (Human immunodeficiency virus 1) (UniProt Q72874); test: Ratio of inhibitory activity on HIV-1 protease (IC50) to antiviral activity against HIV-1 in human H9 T-lymphoid cell-ELISA assay(CIC); assay type: functional, cell-based
Summary of the method: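 Ratio of enzyme IC50 against HIV-1 protease to CIC. CIC is the minimum cell culture inhibitory concentration that prevents spread of HIV-1 infection in human H9 T-lymphoid cells, read out by p24 ELISA.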

H9 [2] = test: In vitro anti viral activity against HIV-1 in human H9 T-lymphoid cell culture by p-24-ELISA assay; assay type: functional
Summary of the method: (§1)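 Read-out is the minimum cell culture inhibitory concentration (CIC), the lowest concentration that fully prevents spread of viral infection in the human cell culture. Spread is scored by fixed-cell immunofluorescence or by p24 ELISA.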

[3] = biological target: T1, Human immunodeficiency virus type 1 protease (Human immunodeficiency virus 1, UniProt Q72874); test: (§2) In vitro enzyme inhibitory activity against HIV-1 protease.
H9 [4] = test: In vitro anti viral activity against HIV-1 in human H9 T-lymphoid cell culture by fixed cell immunofluorescence assay; assay type: functional; summary of the method: as §1
[5] = biological target: T1, Human immunodeficiency virus type 1 protease; test: as §2; assay type: functional
MT4 [6] = test: In vitro anti viral activity against HIV-1(IIIb) MT-4 T-lymphoid cell culture by fixed cell immunofluorescence assay; assay type: functional, Homo sapiens; summary of the method: as §1
Homo sapiens [7] = organism: Homo sapiens; test: In vitro anti viral activity against HIV-1(IIIb) in peripheral blood lymphocytes by p-24-ELISA assay; assay type: functional; summary of the method: as §1
Homo sapiens [8] = organism: Homo sapiens; test: In vitro anti viral activity against HIV-1(IIIb) in peripheral blood lymphocytes by fixed cell immunofluorescence assay; assay type: functional; summary of the method: as §1
H9 [9] = test: In vitro anti viral activity against HIV-1(IIIb) in H9 T-lymphoid cell culture by p-24 ELISA assay; assay type: functional, Homo sapiens; summary of the method: as §1
MT4 [10] = test: In vitro anti viral activity against HIV-1(WMJ-2) in MT-4 T-lymphoid cell culture by fixed cell immunofluorescence assay; assay type: functional, Homo sapiens; summary of the method: as §1
MT4 [11] = test: In vitro anti viral activity against HIV-1(RF) in MT-4 T-lymphoid cell culture by fixed cell immunofluorescence assay; assay type: functional, Homo sapiens; summary of the method: as §1
H9 [12] = test: In vitro anti viral activity against HIV-1(IIIb) in H9 T-lymphoid cell culture by fixed cell immunofluorescence assay; assay type: functional, Homo sapiens; summary of the method: as §1
H9 [13] = test: In vitro anti viral activity against SIV(mne) in H9 T-lymphoid cell culture by fixed cell immunofluorescence assay; assay type: functional, Homo sapiens; summary of the method: as §1
H9 [14] = test: In vitro anti viral activity against SIV-mac251 in H9 T-lymphoid cell culture by fixed cell immunofluorescence assay; assay type: functional, Homo sapiens; summary of the method: as §1
Homo sapiens [15] = organism: Homo sapiens; test: In vitro anti viral activity against HIV-1(SF162) in monocytes/macrophages by fixed cell immunofluorescence assay; assay type: functional; summary of the method: as §1
MT4 [16] = test: In vitro anti viral activity against HIV-1(RUTZ) in MT-4 T-lymphoid cell culture by fixed cell immunofluorescence assay; assay type: functional, Homo sapiens; summary of the method: as §1
MT4 [17] = test: In vitro anti viral activity against HIV-1(IIIb) MT-4 T-lymphoid cell culture by p-24-ELISA assay; assay type: functional, Homo sapiens; summary of the method: as §1
MT4 [18] = test: In vitro anti viral activity against HIV-1(MN) in MT-4 T-lymphoid cell culture by fixed cell immunofluorescence assay; assay type: functional, Homo sapiens; summary of the method: as §1
MT4 [19] = test: In vitro anti viral activity against HIV-1(IIIB) in MT-4 T-lymphoid cell culture by p-24-ELISA assay; assay type: functional, Homo sapiens; summary of the method: as §1

Compound	I/C [1]	CIC (H9 [2]) [nM]	IC50 [3] [pM]	CIC (H9 [4]) [nM]	further results
CC(C)(C)OC(=O)N[C@@H](Cc1ccccc1)[C@@H](O)C[C@@H](Cc1ccc(OCc2ccccc2)cc1)C(=O)NC1c2ccccc2C[C@H]1O (some centres undefined)	0.0036	50	180	–	–
CN(C)CCOc1ccc(C[C@H](C[C@H](O)[C@H](Cc2ccccc2)NC(=O)OC(C)(C)C)C(=O)NC2c3ccccc3C[C@H]2O)cc1 (some centres undefined)	0.0025	–	1000	400	–
CC(C)(C)OC(=O)N[C@@H](Cc1ccccc1)[C@@H](O)C[C@@H](Cc1ccc(OCC[N+]2([O-])CCOCC2)cc1)C(=O)NC1c2ccccc2C[C@H]1O (some centres undefined)	0.002	100	200	–	–
CC(C)(C)OC(=O)N[C@@H](Cc1ccccc1)[C@@H](O)C[C@@H](Cc1ccc(OCCN2CCCCC2)cc1)C(=O)NC1c2ccccc2C[C@H]1O (some centres undefined)	0.004	–	1600	400	–
CC(C)(C)OC(=O)N[C@@H](Cc1ccccc1)[C@@H](O)C[C@@H](Cc1ccc(OCCCN2CCOCC2)cc1)C(=O)NC1c2ccccc2C[C@H]1O (some centres undefined)	0.01	–	2000	200	–
CC(C)(C)OC(=O)N[C@@H](Cc1ccc(O)cc1)[C@@H](O)C[C@@H](Cc1ccccc1)C(=O)NC1c2ccccc2C[C@H]1O (some centres undefined)	0.007	25	350	50	–
CC(C)(C)OC(=O)N[C@@H](Cc1ccccc1)[C@@H](O)C[C@@H](Cc1ccc(OCCN2CCCC2)cc1)C(=O)NC1c2ccccc2C[C@H]1O (some centres undefined)	–	–	1800	–	–
CC(C)(C)OC(=O)N[C@@H](Cc1ccccc1)[C@@H](O)C[C@@H](Cc1ccc(OCCN2CCS(=O)(=O)CC2)cc1)C(=O)NC1c2ccccc2C[C@H]1O (some centres undefined)	0.0008	100	80	–	–
CC(C)(C)OC(=O)N[C@@H](Cc1ccccc1)[C@@H](O)C[C@@H](Cc1ccc(O)cc1)C(=O)N[C@H]1c2ccccc2C[C@H]1O	0.0032	50	160	25	–
CC(C)(C)OC(=O)N[C@@H](Cc1ccccc1)[C@@H](O)CC(Cc1ccc(OCC(=O)O)cc1)C(=O)NC1c2ccccc2C[C@H]1O (some centres undefined)	< 0.0001	>400	40	–	–
CC(C)(C)OC(=O)N[C@@H](Cc1ccccc1)[C@@H](O)C[C@@H](Cc1ccccc1)C(=O)N[C@H]1c2ccccc2C[C@H]1O	0.0009	–	350	400	–
CC(C)(C)OC(=O)N[C@@H](Cc1ccccc1)[C@@H](O)C[C@@H](Cc1ccc(OCCN2CCOCC2)cc1)C(=O)N[C@H]1c2ccccc2C[C@H]1O	0.038	50	–	12	IC50 [5]: 450 pM; CIC (MT4 [6]): 25 nM; CIC (Homo sapiens [7]): 25 nM; CIC (Homo sapiens [8]): 0.78 nM; CIC (H9 [9]): 25 nM; CIC (MT4 [10]): 12 nM; CIC (MT4 [11]): 50 nM; CIC (H9 [12]): 12 nM; CIC (H9 [13]): 200 nM; CIC (H9 [14]): 800 nM; CIC (Homo sapiens [15]): 50 nM; CIC (MT4 [16]): 12 nM; CIC (MT4 [17]): 50 nM; CIC (MT4 [18]): 25 nM
NC1N=CNc2c1ncn2[C@H]1CC[C@@H](CO)O1 (some centres undefined)	–	–	–	25000	–
CC(C)(C)OC(=O)N[C@@H](Cc1ccccc1)[C@@H](O)C[C@@H](Cc1ccc(OCCN2CC[S+]([O-])CC2)cc1)C(=O)NC1c2ccccc2C[C@H]1O (some centres undefined)	0.00035	–	70	200	–
CN1CCN(CCOc2ccc(C[C@H](C[C@H](O)[C@H](Cc3ccccc3)NC(=O)OC(C)(C)C)C(=O)NC3c4ccccc4C[C@H]3O)cc2)CC1 (some centres undefined)	0.002	100	200	–	–
Cc1cn([C@H]2C[C@H](N=[N+]=[N-])[C@@H](CO)O2)c(=O)[nH]c1=O [ZIDOVUDINE]	–	–	–	–	CIC (MT4 [19]): 25 nM
CC(C)(C)OC(=O)N[C@@H](Cc1ccc(OCCN2CCOCC2)cc1)[C@@H](O)C[C@@H](Cc1ccccc1)C(=O)NC1c2ccccc2C[C@H]1O (some centres undefined)	0.011	–	550	50	–
CC(C)(C)OC(=O)N[C@@H](Cc1ccc(OCCN2CCOCC2)cc1)[C@@H](O)C[C@@H](Cc1ccc(OCCN2CCOCC2)cc1)C(=O)NC1c2ccccc2C[C@H]1O (some centres undefined)	0.019	–	1900	100	–
CC(C)(C)OC(=O)N[C@@H](Cc1ccc(O)cc1)[C@@H](O)C[C@@H](Cc1ccc(O)cc1)C(=O)NC1c2ccccc2C[C@H]1O (some centres undefined)	0.0002	–	150	780	–
COCCN(CCOC)CCOc1ccc(C[C@H](C[C@H](O)[C@H](Cc2ccccc2)NC(=O)OC(C)(C)C)C(=O)NC2c3ccccc3C[C@H]2O)cc1 (some centres undefined)	0.018	–	900	50	–
CC(C)(C)OC(=O)N[C@@H](Cc1ccccc1)[C@@H](O)C[C@@H](Cc1ccc(OCC(=O)N2CCOCC2)cc1)C(=O)NC1c2ccccc2C[C@H]1O (some centres undefined)	0.004	50	200	–	–
CC(C)(C)OC(=O)N[C@@H](Cc1ccccc1)[C@@H](O)C[C@@H](Cc1ccc(OCCN2CCSCC2)cc1)C(=O)NC1c2ccccc2C[C@H]1O (some centres undefined)	0.0094	–	470	50	–
CC(C)(C)OC(=O)N[C@@H](Cc1ccccc1)[C@@H](O)C[C@@H](Cc1ccc(OCCO)cc1)C(=O)NC1c2ccccc2C[C@H]1O (some centres undefined)	0.0018	50	90	–	–
